Test results: ChEMBL document CHEMBL5357042, “Discovery of imidazo[1,2-b]pyridazine-containing TAK1 kinase inhibitors with excellent activities against multiple myeloma” (RSC Med Chem, 2024)
The source made the active and inactive calls. No cut-off for these calls is given here.

Legend:
[1] = biological target: Mitogen-activated protein kinase kinase kinase 7 (Homo sapiens, UniProt O43318); assay: Inhibition of human TAK1 using casein as substrate in presence of [gamma-33P]-ATP by radiometric hotspot kinase assay
[2] = biological target: Serine/threonine-protein kinase B-raf (Homo sapiens) (UniProt P15056); assay: Inhibition of human wild type partial length BRAF (429 to 741 residues) expressed in mammalian expression system at 50 to 500 nM by KinomeScan analysis; details: dose 50-500 nM
[3] = biological target: Platelet-derived growth factor receptor beta (Homo sapiens) (UniProt P09619); assay: Inhibition of human wild type partial length PDGFRB (582 to 1009 residues) expressed in bacterial expression system at 50 to 500 nM by KinomeScan analysis; details: dose 50-500 nM
Platelet-derived growth factor receptor beta (Homo sapiens), sequence (P09619 whole entry, the tested form may be a part): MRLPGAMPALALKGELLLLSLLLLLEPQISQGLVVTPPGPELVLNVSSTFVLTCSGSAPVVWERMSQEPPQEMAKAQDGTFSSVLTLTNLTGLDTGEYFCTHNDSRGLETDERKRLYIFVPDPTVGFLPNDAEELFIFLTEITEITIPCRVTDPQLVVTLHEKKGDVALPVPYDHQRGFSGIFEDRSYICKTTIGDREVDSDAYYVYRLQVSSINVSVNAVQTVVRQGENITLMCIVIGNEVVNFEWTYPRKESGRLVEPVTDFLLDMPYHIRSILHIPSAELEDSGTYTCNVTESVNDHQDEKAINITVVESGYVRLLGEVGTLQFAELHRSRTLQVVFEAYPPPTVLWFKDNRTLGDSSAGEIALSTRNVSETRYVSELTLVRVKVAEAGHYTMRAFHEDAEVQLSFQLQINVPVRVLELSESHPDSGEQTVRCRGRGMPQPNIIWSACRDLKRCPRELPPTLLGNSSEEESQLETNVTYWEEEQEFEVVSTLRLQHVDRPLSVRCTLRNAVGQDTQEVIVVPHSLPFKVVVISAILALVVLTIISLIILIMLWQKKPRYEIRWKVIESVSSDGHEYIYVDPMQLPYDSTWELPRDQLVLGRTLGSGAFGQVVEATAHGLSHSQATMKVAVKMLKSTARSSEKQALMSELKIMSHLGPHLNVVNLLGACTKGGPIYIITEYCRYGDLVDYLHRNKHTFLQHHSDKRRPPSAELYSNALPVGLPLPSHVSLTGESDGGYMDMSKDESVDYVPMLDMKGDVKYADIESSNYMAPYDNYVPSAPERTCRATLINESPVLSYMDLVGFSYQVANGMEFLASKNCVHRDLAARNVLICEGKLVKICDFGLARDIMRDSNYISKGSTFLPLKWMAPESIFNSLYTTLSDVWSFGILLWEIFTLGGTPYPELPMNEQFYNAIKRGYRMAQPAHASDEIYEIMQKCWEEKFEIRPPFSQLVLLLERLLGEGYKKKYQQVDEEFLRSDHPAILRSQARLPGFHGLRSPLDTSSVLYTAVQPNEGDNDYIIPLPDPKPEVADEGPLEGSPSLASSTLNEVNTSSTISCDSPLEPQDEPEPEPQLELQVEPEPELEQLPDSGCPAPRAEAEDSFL

NCI-H929 = assay: Cytotoxicity against human NCI-H929 cells assessed as reduction in cell viability incubated for 72 hrs by CellTiter-Blue assay; assay type: functional
Procedure, shortened: (§1)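 H929 (RPMI, 10% heat-inactivated FBS) or MPC-11 (DMEM, 10% FBS) cells, under 10 passages, 37 °C, 5% CO₂; 4–5 × 10³ cells/well seeded, 24 h, then compound at various concentrations for 72 h. CellTiter-Blue added for 3 h, fluorescence ex/em 560/590 nm. Normalized to DMSO-treated cells; triplicate, mean and standard deviation.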

[4] = biological target: T1, Mitogen-activated protein kinase kinase kinase 7 (Homo sapiens) (UniProt O43318); assay: Inhibition of TAK1 (unknown origin) at 20 nM by ADP-Glo kinase assay
T1 sequence (whole entry): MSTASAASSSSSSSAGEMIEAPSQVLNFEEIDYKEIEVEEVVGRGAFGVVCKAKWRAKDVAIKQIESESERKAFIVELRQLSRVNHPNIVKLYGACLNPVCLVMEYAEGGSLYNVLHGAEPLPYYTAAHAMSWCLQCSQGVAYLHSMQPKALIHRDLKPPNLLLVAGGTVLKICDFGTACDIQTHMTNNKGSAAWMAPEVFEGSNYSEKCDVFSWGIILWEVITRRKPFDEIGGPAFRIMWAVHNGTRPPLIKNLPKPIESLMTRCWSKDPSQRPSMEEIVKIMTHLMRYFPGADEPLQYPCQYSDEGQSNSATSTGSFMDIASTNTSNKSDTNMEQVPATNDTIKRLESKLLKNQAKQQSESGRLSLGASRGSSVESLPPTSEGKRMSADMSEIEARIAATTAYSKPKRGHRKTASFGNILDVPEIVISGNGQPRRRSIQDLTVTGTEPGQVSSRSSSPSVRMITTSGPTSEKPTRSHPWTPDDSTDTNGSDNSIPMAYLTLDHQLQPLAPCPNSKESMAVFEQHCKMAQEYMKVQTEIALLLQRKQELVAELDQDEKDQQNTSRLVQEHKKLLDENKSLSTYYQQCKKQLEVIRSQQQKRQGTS

[5] = biological target: Tyrosine-protein kinase JAK2 (Homo sapiens) (UniProt O60674); assay: Inhibition of human wild type partial length JAK2 (829 to 1132 residues) expressed in mammalian expression system at 50 to 500 nM by KinomeScan analysis; details: dose 50-500 nM
Tyrosine-protein kinase JAK2 (Homo sapiens), sequence (O60674 whole entry, the tested form may be a part): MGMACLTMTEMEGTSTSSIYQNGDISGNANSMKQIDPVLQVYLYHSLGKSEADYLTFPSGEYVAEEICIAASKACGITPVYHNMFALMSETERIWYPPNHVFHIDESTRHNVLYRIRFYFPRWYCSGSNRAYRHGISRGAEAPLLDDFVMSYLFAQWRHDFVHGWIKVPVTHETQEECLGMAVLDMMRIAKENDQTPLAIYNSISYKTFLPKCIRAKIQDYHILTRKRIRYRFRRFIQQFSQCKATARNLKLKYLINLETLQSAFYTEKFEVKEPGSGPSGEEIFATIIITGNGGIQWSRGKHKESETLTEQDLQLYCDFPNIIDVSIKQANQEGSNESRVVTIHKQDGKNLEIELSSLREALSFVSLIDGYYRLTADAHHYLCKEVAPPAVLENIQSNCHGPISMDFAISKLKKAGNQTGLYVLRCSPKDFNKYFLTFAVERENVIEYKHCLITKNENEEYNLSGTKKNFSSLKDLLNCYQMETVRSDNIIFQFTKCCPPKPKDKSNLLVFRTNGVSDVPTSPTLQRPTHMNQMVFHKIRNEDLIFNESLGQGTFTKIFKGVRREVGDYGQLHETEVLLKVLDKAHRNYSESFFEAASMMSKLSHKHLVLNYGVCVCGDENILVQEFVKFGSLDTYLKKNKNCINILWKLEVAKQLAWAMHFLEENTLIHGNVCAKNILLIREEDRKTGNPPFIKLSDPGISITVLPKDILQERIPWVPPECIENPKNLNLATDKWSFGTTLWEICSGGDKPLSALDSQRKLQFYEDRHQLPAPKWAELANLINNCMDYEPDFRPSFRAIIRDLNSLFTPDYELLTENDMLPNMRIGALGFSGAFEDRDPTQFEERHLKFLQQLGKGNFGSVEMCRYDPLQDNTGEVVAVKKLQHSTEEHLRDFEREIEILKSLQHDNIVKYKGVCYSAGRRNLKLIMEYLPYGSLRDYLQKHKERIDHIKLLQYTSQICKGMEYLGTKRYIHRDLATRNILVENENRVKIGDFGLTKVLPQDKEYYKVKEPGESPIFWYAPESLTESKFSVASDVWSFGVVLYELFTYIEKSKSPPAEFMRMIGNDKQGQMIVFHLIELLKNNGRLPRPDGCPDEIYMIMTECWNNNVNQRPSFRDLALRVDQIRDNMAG

MPC-11 = assay: Cytotoxicity against mouse MPC-11 cells assessed as reduction in cell viability incubated for 72 hrs by CellTiter-Blue assay; assay type: functional; procedure, shortened: as §1
[6] = biological target: Tyrosine-protein kinase ZAP-70 (Homo sapiens) (UniProt P43403); assay: Inhibition of human wild type partial length ZAP70 (20 to 299 residues) expressed in mammalian expression system at 50 to 500 nM by KinomeScan analysis; details: dose 50-500 nM
[7] = biological target: T1, Mitogen-activated protein kinase kinase kinase 7 (Homo sapiens); assay: Inhibition of TAK1 (unknown origin) at 500 nM by ADP-Glo kinase assay
[8] = biological target: Epidermal growth factor receptor (Homo sapiens) (UniProt P00533); assay: Inhibition of human wild type partial length EGFR (669 to 1011 residues) expressed in bacterial expression system at 50 to 500 nM by KinomeScan analysis; details: dose 50-500 nM
[9] = biological target: Mitogen-activated protein kinase kinase kinase 7 (Mus musculus) (UniProt Q62073); assay: Inhibition of TAK1 in mouse MPC-11 cells assessed as reduction in TAK1 phosphorylation at Ser412 residue at 0.1 to 0.5 uM incubated for 48 hrs by Western blot analysis; assay type: cell-based; details: dose 0.1-0.5 µM
Mitogen-activated protein kinase kinase kinase 7 (Mus musculus), sequence (Q62073 whole entry): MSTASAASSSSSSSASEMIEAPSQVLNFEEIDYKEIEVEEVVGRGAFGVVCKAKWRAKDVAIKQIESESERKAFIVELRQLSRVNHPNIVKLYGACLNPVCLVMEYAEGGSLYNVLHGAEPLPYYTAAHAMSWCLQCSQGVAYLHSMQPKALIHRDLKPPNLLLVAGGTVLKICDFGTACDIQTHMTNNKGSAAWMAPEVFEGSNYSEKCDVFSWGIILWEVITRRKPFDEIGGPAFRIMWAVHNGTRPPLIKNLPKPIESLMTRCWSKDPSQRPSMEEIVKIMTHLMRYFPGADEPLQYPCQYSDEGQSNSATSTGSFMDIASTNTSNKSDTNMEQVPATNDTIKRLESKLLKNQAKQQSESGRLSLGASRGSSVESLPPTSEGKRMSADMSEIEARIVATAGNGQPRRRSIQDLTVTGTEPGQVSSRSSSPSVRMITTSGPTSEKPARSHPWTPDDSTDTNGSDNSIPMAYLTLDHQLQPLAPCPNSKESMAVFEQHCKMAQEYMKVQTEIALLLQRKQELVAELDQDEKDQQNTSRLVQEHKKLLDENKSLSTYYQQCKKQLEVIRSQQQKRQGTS
Procedure, shortened: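 MPC-11 cells (0.5–1 × 10⁶/well) seeded, treated after 24 h for 48 h; DMSO control. BCA protein quantitation, 10% SDS-PAGE, PVDF; pTAK1, TAK1, β-actin antibodies overnight 4 °C, HRP secondaries 2 h 24 °C, chemiluminescence. Bands quantified relative to actin; duplicates, mean and standard deviation.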

[10] = biological target: cAMP-dependent protein kinase catalytic subunit alpha (Homo sapiens) (UniProt P17612); assay: Inhibition of human wild type partial length PKAC-alpha (10 to 351 residues) expressed in bacterial expression system at 50 to 500 nM by KinomeScan analysis; details: dose 50-500 nM
[11] = biological target: RAC-beta serine/threonine-protein kinase (Homo sapiens) (UniProt P31751); assay: Inhibition of human wild type partial length AKT2 expressed in bacterial expression system at 50 to 500 nM by KinomeScan analysis; details: dose 50-500 nM
[12] = biological target: Aurora kinase A (Homo sapiens) (UniProt O14965); assay: Inhibition of human wild type partial length Aurora A (122 to 401 residues) expressed in mammalian expression system at 50 to 500 nM by KinomeScan analysis; details: dose 50-500 nM
Aurora kinase A (Homo sapiens), sequence (O14965 whole entry, the tested form may be a part): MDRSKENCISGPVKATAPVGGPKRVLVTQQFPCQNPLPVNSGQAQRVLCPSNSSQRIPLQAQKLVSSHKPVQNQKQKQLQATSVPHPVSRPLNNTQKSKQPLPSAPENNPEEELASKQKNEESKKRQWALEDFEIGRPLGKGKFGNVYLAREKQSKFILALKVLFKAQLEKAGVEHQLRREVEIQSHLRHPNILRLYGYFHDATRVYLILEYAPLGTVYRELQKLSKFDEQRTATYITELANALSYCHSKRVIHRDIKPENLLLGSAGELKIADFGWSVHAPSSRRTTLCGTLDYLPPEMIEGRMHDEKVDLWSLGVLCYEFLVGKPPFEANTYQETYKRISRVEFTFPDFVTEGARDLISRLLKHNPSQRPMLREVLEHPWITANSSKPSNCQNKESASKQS

[13] = biological target: Aurora kinase B (Homo sapiens) (UniProt Q96GD4); assay: Inhibition of human wild type partial length Aurora B (25 to 303 residues) expressed in mammalian expression system at 50 to 500 nM by KinomeScan analysis; details: dose 50-500 nM
[14] = biological target: Vascular endothelial growth factor receptor 2 (Homo sapiens) (UniProt P35968); assay: Inhibition of human wild type partial length VEGFR2 (787 to 1253 residues) expressed in mammalian expression system at 50 to 500 nM by KinomeScan analysis; details: dose 50-500 nM
[15] = biological target: Platelet-derived growth factor receptor alpha (Homo sapiens) (UniProt P16234); assay: Inhibition of human wild type partial length PDGFRA (575 to 1002 residues) expressed in mammalian expression system at 50 to 500 nM by KinomeScan analysis; details: dose 50-500 nM
[16] = biological target: Fibroblast growth factor receptor 2 (Homo sapiens) (UniProt P21802); assay: Inhibition of human wild type partial length FGFR2 (457 to 769 residues) expressed in bacterial expression system at 50 to 500 nM by KinomeScan analysis; details: dose 50-500 nM
Fibroblast growth factor receptor 2 (Homo sapiens), sequence (P21802 22-821 limits assumed): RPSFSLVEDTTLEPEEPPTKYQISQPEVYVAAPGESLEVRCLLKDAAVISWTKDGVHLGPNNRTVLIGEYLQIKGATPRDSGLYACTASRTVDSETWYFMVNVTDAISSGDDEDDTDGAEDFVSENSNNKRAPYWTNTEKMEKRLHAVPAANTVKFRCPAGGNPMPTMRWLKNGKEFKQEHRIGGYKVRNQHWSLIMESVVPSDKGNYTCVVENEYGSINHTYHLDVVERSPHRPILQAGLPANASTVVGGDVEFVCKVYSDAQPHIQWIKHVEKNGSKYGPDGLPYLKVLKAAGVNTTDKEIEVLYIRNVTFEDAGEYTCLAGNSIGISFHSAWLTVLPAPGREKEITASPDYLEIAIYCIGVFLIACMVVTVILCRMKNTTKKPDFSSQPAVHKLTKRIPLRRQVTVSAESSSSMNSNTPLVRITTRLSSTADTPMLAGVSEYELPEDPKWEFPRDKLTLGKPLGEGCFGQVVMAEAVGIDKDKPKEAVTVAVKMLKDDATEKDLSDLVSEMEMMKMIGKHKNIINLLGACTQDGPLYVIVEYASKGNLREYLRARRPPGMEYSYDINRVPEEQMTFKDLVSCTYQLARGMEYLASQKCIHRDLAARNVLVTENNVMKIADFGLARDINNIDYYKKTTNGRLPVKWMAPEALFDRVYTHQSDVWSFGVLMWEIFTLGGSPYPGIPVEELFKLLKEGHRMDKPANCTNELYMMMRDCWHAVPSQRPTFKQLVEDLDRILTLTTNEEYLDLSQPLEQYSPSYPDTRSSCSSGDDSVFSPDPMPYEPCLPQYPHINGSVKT

[17] = biological target: Mast/stem cell growth factor receptor Kit (Homo sapiens) (UniProt P10721); assay: Inhibition of human wild type partial length c-Kit (545 to 952 residues) expressed in mammalian expression system at 50 to 500 nM by KinomeScan analysis; details: dose 50-500 nM
Mast/stem cell growth factor receptor Kit (Homo sapiens), sequence (P10721 whole entry, the tested form may be a part): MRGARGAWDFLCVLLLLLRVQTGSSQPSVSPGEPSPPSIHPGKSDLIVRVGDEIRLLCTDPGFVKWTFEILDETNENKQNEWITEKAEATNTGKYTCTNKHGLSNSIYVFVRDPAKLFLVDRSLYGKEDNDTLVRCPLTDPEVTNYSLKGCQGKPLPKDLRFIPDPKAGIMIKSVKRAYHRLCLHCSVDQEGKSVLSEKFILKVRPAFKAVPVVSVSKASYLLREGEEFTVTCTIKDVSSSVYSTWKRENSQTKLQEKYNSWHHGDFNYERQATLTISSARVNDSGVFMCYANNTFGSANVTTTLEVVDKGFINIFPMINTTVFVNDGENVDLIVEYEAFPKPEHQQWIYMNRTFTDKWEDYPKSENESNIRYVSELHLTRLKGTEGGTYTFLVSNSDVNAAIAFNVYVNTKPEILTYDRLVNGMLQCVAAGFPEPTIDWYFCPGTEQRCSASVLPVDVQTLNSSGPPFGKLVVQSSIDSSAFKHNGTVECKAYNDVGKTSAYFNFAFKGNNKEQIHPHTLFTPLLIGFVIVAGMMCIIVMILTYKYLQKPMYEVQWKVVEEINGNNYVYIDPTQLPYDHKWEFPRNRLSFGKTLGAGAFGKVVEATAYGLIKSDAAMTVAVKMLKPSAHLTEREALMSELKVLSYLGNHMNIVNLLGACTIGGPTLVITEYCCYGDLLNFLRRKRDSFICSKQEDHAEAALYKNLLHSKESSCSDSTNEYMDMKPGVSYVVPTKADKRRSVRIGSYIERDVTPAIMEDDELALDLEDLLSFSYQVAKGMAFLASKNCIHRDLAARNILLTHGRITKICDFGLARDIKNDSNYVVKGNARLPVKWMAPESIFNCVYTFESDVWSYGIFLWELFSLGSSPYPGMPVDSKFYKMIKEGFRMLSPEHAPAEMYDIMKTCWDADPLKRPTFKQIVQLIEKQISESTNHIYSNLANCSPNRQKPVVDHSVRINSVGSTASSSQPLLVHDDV

[18] = biological target: Fibroblast growth factor receptor 3 (Homo sapiens) (UniProt P22607); assay: Inhibition of human wild type partial length FGFR3 (442 to 771 residues) expressed in bacterial expression system at 50 to 500 nM by KinomeScan analysis; details: dose 50-500 nM
[19] = biological target: Proto-oncogene tyrosine-protein kinase receptor Ret (Homo sapiens) (UniProt P07949); assay: Inhibition of human RET at 50 to 500 nM by KinomeScan analysis; details: dose 50-500 nM
[20] = biological target: RAC-alpha serine/threonine-protein kinase (Homo sapiens) (UniProt P31749); assay: Inhibition of human wild type partial length AKT1 expressed in bacterial expression system at 50 to 500 nM by KinomeScan analysis; details: dose 50-500 nM
[21] = biological target: T1, Mitogen-activated protein kinase kinase kinase 7 (Homo sapiens); assay: Inhibition of TAK1 (unknown origin) at 100 nM by ADP-Glo kinase assay

C[C@@H]1CN(c2ccc3ncc(-c4ccc5[nH]nc(C6CC6)c5c4)n3n2)C[C@H](C)O1
IC50 [1]: 55 nM | inhibition [2]: Active | inhibition [3]: Active | GI50 (NCI-H929): 43 nM | inhibition [4]: > 50% | inhibition [5]: Active | GI50 (MPC-11): 41 nM | inhibition [6]: Active | inhibition [7]: 100% | inhibition [8]: Active | inhibition [9]: Active | inhibition [10]: Active | inhibition [11]: Active | inhibition [12]: Active | inhibition [13]: Active | inhibition [14]: Active | inhibition [15]: Active | inhibition [16]: Active | inhibition [17]: Active | inhibition [18]: Active | inhibition [19]: Active | inhibition [20]: Active | inhibition [21]: > 50%
